In ChEMBL document CHEMBL1129686, “(S)-(-)-5-ethynyl-3-(1-methyl-2-pyrrolidinyl)pyridine maleate (SIB-1508Y): a novel anti-parkinsonian agent with selectivity for neuronal nicotinic acetylcholine receptors” (J Med Chem, 1996):
Where “and” joins values, the source holds several entries; their conditions need not be identical. Equal values may be shown once.

How the values were obtained:
[1] = molecular target: Muscarinic acetylcholine receptor; experiment: Muscarinic acetylcholine receptor binding (rat cortical membranes) was determined by displacement of [3H]quinuclidinyl benzylate [3H]QNB)
[2] = molecular target: T1, Nicotinic acetylcholine receptor alpha2/beta4 (Homo sapiens, UniProt P30926+Q15822); experiment: The compound was tested on recombinant human alpha2-beta4 cell lines of Human embryonic kidney for nicotinic acetylcholine receptor agonist functional potency
In short: (§1)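 Stably transfected human recombinant NAChR cell lines: HEK293 for α2β4, α3β4, α4β4 and α4β2; human RD cells for fetal α1β1γδ muscle receptor. Agonist-evoked Ca2+ entry read as change in [Ca2+]i with fluo-3. Highest concentration tested 300 μM.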

[3] = molecular target: Neuronal nicotinic acetylcholine receptor; experiment: Binding affinity at NAChRs was determined by measuring the displacement of ([3H]Nic) from a preparation of rat cortical membranes.; assay type: cell membranes, Membrane
[4] = molecular target: T2, Neuronal acetylcholine receptor; alpha4/beta4 (Homo sapiens, UniProt P30926+P43681); experiment: The compound was tested on recombinant human alpha4-beta4 cell lines of Human embryonic kidney for nicotinic acetylcholine receptor agonist functional potency; in short: as §1
Target sequence in this assay (P30926 whole entry): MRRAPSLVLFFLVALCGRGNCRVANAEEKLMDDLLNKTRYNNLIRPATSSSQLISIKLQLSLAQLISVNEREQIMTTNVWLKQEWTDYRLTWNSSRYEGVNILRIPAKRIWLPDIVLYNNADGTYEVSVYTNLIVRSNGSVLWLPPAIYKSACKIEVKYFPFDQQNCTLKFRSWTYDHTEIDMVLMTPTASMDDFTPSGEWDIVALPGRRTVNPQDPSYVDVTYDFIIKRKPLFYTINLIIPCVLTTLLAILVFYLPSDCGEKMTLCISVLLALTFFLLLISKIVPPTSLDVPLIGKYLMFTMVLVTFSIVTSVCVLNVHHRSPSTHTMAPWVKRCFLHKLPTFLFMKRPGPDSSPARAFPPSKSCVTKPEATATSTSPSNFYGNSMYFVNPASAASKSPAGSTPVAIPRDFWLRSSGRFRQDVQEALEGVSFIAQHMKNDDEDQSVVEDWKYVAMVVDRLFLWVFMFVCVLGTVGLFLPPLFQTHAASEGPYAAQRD
Target sequence in this assay (P43681 whole entry): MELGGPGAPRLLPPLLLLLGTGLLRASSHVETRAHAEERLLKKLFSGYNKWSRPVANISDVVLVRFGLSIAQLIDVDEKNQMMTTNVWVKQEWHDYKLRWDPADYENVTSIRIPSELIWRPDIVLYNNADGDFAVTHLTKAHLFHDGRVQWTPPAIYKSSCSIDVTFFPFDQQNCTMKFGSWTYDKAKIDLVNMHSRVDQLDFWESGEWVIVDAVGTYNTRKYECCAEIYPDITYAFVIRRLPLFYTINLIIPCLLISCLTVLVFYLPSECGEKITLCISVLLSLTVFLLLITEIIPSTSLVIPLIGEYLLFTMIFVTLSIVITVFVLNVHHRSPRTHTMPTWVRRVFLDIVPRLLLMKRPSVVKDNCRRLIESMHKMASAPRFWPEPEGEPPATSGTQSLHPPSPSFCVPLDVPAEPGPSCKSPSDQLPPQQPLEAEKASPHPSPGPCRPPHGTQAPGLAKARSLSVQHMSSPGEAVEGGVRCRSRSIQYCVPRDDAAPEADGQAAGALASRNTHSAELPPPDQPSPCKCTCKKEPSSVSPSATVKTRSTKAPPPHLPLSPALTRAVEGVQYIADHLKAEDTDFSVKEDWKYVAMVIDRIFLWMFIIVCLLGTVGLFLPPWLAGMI

[5] = molecular target: T3, Neuronal acetylcholine receptor; alpha3/beta4 (Homo sapiens, UniProt P30926+P32297); experiment: The compound was tested on recombinant human alpha3-beta4 cell lines of Human embryonic kidney for nicotinic acetylcholine receptor agonist functional potency; in short: as §1
Rattus norvegicus = species on record: Rattus norvegicus; experiment: The efficiency of the compound (300 micro M) to stimulate ([3H]DA) release; assay type: functional
[6] = molecular target: Acetylcholine receptor; alpha1/beta1/delta/gamma (Homo sapiens, UniProt P02708+P07510+P11230+Q07001); experiment: (§2) The compound was tested on recombinant human alpha-1-beta-1-gamma-delta cell lines of […] for nicotinic acetylcholine receptor agonist functional potency
[7] = molecular target: Muscle-type nicotinic acetylcholine receptor; experiment: as §2
[8] = molecular target: Neuronal acetylcholine receptor; alpha4/beta2 (Homo sapiens, UniProt P17787+P43681); experiment: The compound was tested on recombinant human alpha4-beta2 cell lines of Human embryonic kidney for nicotinic acetylcholine receptor agonist functional potency; IA=inactive; in short: as §1
[9] = molecular target: T2, Neuronal acetylcholine receptor; alpha4/beta4; experiment: The compound was tested on recombinant human alpha4-beta4 cell lines of HUman embryonic kidney for nicotinic acetylcholine receptor agonist functional potency; in short: as §1
Target sequence in this assay (P43681 whole entry, looked up): as the sequence (P43681 whole entry) above
Target sequence in this assay (P30926 whole entry, looked up): as the sequence (P30926 whole entry) above

[10] = molecular target: T3, Neuronal acetylcholine receptor; alpha3/beta4; experiment: The compound was tested on recombinant human alpha3-beta4 cell lines of HUman embryonic kidney for nicotinic acetylcholine receptor agonist functional potency; in short: as §1
[11] = molecular target: T1, Nicotinic acetylcholine receptor alpha2/beta4; experiment: The compound was tested on recombinant human alpha2-beta4 cell lines of HUman embryonic kidney for nicotinic acetylcholine receptor agonist efficacy

T1 sequence (P02708 whole entry): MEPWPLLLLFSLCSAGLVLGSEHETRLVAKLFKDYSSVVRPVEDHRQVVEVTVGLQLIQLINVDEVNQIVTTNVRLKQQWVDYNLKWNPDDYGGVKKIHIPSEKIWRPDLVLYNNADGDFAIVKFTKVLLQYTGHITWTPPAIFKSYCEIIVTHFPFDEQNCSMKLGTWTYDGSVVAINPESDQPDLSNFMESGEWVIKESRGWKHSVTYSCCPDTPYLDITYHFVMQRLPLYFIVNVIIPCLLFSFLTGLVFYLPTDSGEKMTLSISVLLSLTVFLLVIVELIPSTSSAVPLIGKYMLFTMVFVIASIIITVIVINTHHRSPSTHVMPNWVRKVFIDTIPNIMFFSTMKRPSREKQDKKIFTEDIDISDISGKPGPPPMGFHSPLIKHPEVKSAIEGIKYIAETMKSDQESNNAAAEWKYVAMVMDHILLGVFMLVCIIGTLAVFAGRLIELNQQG
T1 sequence (P30926 whole entry): as the sequence (P30926 whole entry) above
T3 sequence (P30926 whole entry): as above
T3 sequence (P32297 whole entry): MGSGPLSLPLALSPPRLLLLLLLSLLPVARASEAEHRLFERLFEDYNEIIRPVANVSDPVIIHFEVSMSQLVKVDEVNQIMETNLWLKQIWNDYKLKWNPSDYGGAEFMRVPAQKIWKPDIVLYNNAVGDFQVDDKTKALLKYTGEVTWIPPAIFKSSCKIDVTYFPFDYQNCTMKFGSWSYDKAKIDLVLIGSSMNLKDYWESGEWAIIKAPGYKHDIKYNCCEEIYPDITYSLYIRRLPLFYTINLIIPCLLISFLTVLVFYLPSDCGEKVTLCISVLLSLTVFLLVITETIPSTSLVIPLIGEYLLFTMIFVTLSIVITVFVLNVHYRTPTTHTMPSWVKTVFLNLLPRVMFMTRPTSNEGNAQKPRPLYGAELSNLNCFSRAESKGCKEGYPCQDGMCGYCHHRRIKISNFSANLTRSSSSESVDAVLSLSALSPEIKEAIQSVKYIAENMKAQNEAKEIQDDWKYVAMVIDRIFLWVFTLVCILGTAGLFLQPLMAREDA
Chain of Acetylcholine receptor; alpha1/beta1/delta/gamma (P02708 whole entry): as the sequence (P02708 whole entry) above
Chain of Acetylcholine receptor; alpha1/beta1/delta/gamma (P07510 whole entry): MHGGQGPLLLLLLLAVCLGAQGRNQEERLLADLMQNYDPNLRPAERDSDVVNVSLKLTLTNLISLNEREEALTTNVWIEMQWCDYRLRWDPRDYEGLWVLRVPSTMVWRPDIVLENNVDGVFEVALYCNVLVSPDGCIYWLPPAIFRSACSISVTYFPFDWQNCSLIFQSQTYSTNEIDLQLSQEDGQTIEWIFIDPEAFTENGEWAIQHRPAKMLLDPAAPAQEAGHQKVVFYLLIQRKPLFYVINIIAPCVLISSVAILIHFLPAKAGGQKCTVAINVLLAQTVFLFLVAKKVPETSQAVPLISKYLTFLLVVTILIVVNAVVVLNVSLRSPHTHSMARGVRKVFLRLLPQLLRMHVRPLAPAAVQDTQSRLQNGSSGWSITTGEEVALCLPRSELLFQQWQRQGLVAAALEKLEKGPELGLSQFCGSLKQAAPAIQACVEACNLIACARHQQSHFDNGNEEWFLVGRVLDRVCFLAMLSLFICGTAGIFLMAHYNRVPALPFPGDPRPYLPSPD
Chain of Acetylcholine receptor; alpha1/beta1/delta/gamma (P11230 whole entry): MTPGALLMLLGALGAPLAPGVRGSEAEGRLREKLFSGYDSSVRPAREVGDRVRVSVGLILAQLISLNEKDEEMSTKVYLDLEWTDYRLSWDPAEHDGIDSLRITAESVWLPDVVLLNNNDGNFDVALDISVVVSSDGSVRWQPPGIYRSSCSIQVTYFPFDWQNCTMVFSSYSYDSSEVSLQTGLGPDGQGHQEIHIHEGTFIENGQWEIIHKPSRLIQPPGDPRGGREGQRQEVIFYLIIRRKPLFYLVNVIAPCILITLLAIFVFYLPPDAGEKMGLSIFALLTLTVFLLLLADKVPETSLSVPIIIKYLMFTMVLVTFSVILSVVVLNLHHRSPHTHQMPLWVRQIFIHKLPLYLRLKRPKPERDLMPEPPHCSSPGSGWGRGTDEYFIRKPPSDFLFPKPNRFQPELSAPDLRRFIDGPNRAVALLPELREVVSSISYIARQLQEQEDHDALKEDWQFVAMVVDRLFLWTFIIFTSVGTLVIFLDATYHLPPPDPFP
Chain of Acetylcholine receptor; alpha1/beta1/delta/gamma (Q07001 whole entry): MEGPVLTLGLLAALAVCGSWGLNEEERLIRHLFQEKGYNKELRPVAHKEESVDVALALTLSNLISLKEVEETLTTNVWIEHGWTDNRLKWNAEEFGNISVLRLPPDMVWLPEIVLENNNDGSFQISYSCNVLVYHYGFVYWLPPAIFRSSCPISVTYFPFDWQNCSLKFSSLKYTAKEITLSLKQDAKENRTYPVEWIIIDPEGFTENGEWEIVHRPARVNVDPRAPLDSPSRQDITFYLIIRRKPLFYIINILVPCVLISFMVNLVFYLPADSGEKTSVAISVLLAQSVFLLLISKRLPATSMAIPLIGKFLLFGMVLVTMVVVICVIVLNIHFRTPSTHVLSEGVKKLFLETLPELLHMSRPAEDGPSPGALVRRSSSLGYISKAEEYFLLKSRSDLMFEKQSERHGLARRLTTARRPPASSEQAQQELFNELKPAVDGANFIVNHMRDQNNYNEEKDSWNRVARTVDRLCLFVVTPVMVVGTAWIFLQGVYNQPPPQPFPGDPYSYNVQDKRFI
Chain of Neuronal acetylcholine receptor; alpha4/beta2 (P17787 whole entry): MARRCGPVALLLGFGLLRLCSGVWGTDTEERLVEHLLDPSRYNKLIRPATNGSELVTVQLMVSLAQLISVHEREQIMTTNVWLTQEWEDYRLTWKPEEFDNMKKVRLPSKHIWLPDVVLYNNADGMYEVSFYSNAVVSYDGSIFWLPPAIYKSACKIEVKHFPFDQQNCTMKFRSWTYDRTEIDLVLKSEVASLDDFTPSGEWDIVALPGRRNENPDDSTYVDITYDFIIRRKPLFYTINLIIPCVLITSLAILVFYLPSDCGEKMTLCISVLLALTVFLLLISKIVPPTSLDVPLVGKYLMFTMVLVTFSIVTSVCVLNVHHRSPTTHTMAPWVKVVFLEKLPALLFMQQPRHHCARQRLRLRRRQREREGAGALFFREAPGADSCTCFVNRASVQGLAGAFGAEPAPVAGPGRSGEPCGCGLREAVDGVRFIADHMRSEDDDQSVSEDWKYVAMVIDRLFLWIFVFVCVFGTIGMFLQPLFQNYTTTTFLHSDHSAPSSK
Chain of Neuronal acetylcholine receptor; alpha4/beta2 (P43681 whole entry): as the sequence (P43681 whole entry) above

Row | Compound | IC50 [1] [µM] | EC50 [2] | IC50 [3] [µM] | EC50 [4] | EC50 [5] | Release (Rattus norvegicus) [%] | EC50 [6] | EC50 [7] [µM] | EC50 [8] | EC50 [9] | EC50 [10] [µM] | Efficacy [11] [%]
1 | C#Cc1cncc([C@@H]2CCCN2C)c1 [ALTINICLINE] | 8.9 | 5 µM and 49 µM | 0.003 | 9 µM and 26 µM | 23 µM and 52 µM | 163 | – | – | – | – | – | –
2 | C#Cc1cncc(C2CCCN2C)c1 (stereo not given) | 10.1 | 15 µM and 39 µM | 0.0046 | 25 µM and 23 µM | 41 µM and 34 µM | 143 | 52 µM and 53 µM | – | – | – | – | –
3 | CN1CCC[C@H]1c1cccnc1 [NICOTINE] | – | 10 µM | – | – | – | – | – | 65 | – | – | – | –
4 | CN1CCCC1c1cncc(Br)c1 (stereo not given) | 1.6 | – | 0.019 | – | – | 69 | – | – | – | – | – | –
5 | CCc1cncc(C2CCCN2C)c1 (stereo not given) | 5.8 | – | 0.011 | – | – | 27.5 | – | – | – | – | – | –
6 | C#Cc1cncc([C@H]2CCCN2C)c1 | 4.5 | 29 µM | 0.075 | – | 68 µM | 55 | – | – | Not Active | 31 µM and 8 µM | 68 | 9
